Source: ChEMBL document CHEMBL1145212, “Fluorinated diaryl sulfides as serotonin transporter ligands: synthesis, structure-activity relationship study, and in vivo evaluation of fluorine-18-labeled compounds as PET imaging agents” (J Med Chem, 2005)

Tests used:
Rattus norvegicus [1] = assay: Biodistribution of [18F]AFA in rat frontal cortex at 10 min postinjection in vivo; assay type: ADME, organism-based
In short: (§1)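 Male Sprague-Dawley rats, three per time point, received the F-18 radioligand in saline (~20 µCi per rat at injection) by tail vein. Under CO2 anesthesia they were decapitated at 10, 30, 60, 90 or 120 min. Blood and dissected brain regions were weighed and gamma counted. Activity was decay-corrected, and injected dose was corrected for tail residual activity. Uptake was expressed as %ID/g versus injectate standards, mean ± SD.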

Rattus norvegicus [2] = assay: Biodistribution of [18F]AFA in rat frontal cortex at 30 min postinjection in vivo; assay type: ADME, organism-based; conditions: 0.5 h; in short: as §1
Rattus norvegicus [3] = assay: Biodistribution of [18F]AFA in rat frontal cortex at 60 min postinjection in vivo; assay type: ADME, organism-based; conditions: 1 h; in short: as §1
Rattus norvegicus [4] = assay: Biodistribution of [18F]AFA in rat frontal cortex at 90 min postinjection in vivo; assay type: ADME, organism-based; conditions: 1.5 h; in short: as §1
Rattus norvegicus [5] = assay: Biodistribution of [18F]AFA in rat frontal cortex at 120 min postinjection in vivo; assay type: ADME, organism-based; conditions: 2 h; in short: as §1
Rattus norvegicus [6] = assay: Biodistribution of [18F]AFA in rat blood at 120 min postinjection in vivo; assay type: ADME, organism-based; conditions: 2 h; in short: as §1
Rattus norvegicus [7] = assay: Biodistribution of [18F]AFA in rat striatum at 10 min postinjection in vivo; assay type: ADME, organism-based; in short: as §1
Rattus norvegicus [8] = assay: Biodistribution of [18F]AFA in rat striatum at 30 min postinjection in vivo; assay type: ADME, organism-based; conditions: 0.5 h; in short: as §1
Rattus norvegicus [9] = assay: Biodistribution of [18F]AFA in rat striatum at 90 min postinjection in vivo; assay type: ADME, organism-based; conditions: 1.5 h
In short: (§2)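 Male Sprague-Dawley rats, three per group, received ~20 µCi of the F-18 radioligand in saline by tail-vein injection. Rats were anesthetized with CO2 and decapitated at 10, 30, 60, 90 or 120 min. Blood and brain regions were weighed and gamma-counted. %ID/g was decay- and tail-residual-corrected against F-18 standards made from the injectate and reported as mean ± SD.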

Rattus norvegicus [10] = assay: Biodistribution of [18F]AFA in rat thalamus at 10 min postinjection in vivo; assay type: ADME, organism-based; in short: as §2
Rattus norvegicus [11] = assay: Biodistribution of [18F]AFA in rat thalamus at 30 min postinjection in vivo; assay type: ADME, organism-based; conditions: 0.5 h; in short: as §2
Rattus norvegicus [12] = assay: Biodistribution of [18F]AFA in rat thalamus at 60 min postinjection in vivo; assay type: ADME, organism-based; conditions: 1 h; in short: as §2
Rattus norvegicus [13] = assay: Biodistribution of [18F]AFA in rat thalamus at 90 min postinjection in vivo; assay type: ADME, organism-based; conditions: 1.5 h; in short: as §2
Rattus norvegicus [14] = species on record: Rattus norvegicus; assay: Specific binding of [18F]AFA in striatum of rat pretreated with compound 7c; n=3; assay type: functional
Rattus norvegicus [15] = species on record: Rattus norvegicus; assay: Specific binding of [18F]AFA in thalamus of rat pretreated with compound 7c; n=3; assay type: functional
Rattus norvegicus [16] = species on record: Rattus norvegicus; assay: Specific binding of [18F]AFA in hippocampus of rat pretreated with compound 7c; n=3; assay type: functional
Rattus norvegicus [17] = species on record: Rattus norvegicus; assay: Specific binding of [18F]AFA in hypothalamus of rat pretreated with compound 7c; n=3; assay type: functional
Rattus norvegicus [18] = species on record: Rattus norvegicus; assay: Specific binding of [18F]AFA in frontal cortex of rat pretreated with compound 7c; n=3; assay type: functional
Rattus norvegicus [19] = assay: Biodistribution of [18F]AFA in rat blood at 10 min postinjection in vivo; assay type: ADME, organism-based; in short: as §1
Rattus norvegicus [20] = assay: Biodistribution of [18F]AFA in rat blood at 60 min postinjection in vivo; assay type: ADME, organism-based; conditions: 1 h; in short: as §1
Rattus norvegicus [21] = assay: Biodistribution of [18F]AFA in rat blood at 90 min postinjection in vivo; assay type: ADME, organism-based; conditions: 1.5 h; in short: as §1
Rattus norvegicus [22] = assay: Biodistribution of [18F]AFA in rat striatum 60 min postinjection in vivo; assay type: ADME, organism-based; conditions: 1 h; in short: as §1
Rattus norvegicus [23] = assay: Biodistribution of [18F]AFA in rat cerebellum at 120 min postinjection in vivo; assay type: ADME, organism-based; conditions: 2 h; in short: as §1
Rattus norvegicus [24] = assay: Biodistribution of [18F]AFA in rat hippocampus at 10 min postinjection in vivo; assay type: ADME, organism-based; in short: as §1
Rattus norvegicus [25] = assay: Biodistribution of [18F]AFA in rat hippocampus at 30 min postinjection in vivo; assay type: ADME, organism-based; conditions: 0.5 h; in short: as §1
Rattus norvegicus [26] = assay: Biodistribution of [18F]AFA in rat hippocampus at 60 min postinjection in vivo; assay type: ADME, organism-based; conditions: 1 h; in short: as §1
Rattus norvegicus [27] = assay: Biodistribution of [18F]AFA in rat hippocampus at 90 min postinjection in vivo; assay type: ADME, organism-based; conditions: 1.5 h; in short: as §1
Rattus norvegicus [28] = assay: Biodistribution of [18F]AFA in rat hippocampus at 120 min postinjection in vivo; assay type: ADME, organism-based; conditions: 2 h; in short: as §1
Rattus norvegicus [29] = assay: Biodistribution of [18F]AFA in rat hypothalamus at 10 min postinjection in vivo; assay type: ADME, organism-based; in short: as §1
Rattus norvegicus [30] = assay: Biodistribution of [18F]AFA in rat hypothalamus at 30 min postinjection in vivo; assay type: ADME, organism-based; conditions: 0.5 h; in short: as §1
Rattus norvegicus [31] = assay: Biodistribution of [18F]-AFA in rat hypothalamus at 60 min postinjection in vivo; assay type: ADME, organism-based; conditions: 1 h; in short: as §1
Rattus norvegicus [32] = assay: Biodistribution of [18F]AFA in rat hypothalamus at 90 min postinjection in vivo; assay type: ADME, organism-based; conditions: 1.5 h; in short: as §1
Rattus norvegicus [33] = assay: Biodistribution of [18F]AFA in rat striatum at 120 min postinjection in vivo; assay type: ADME, organism-based; conditions: 2 h; in short: as §1
Rattus norvegicus [34] = assay: Biodistribution of [18F]-AFA in rat thalamus at 120 min postinjection in vivo; assay type: ADME, organism-based; conditions: 2 h; in short: as §1
Rattus norvegicus [35] = assay: Biodistribution of [18F]AFA in rat cerebellum at 30 min postinjection in vivo; assay type: ADME, organism-based; conditions: 0.5 h; in short: as §1
Rattus norvegicus [36] = assay: Biodistribution of [18F]AFA in rat cerebellum at 60 min postinjection in vivo; assay type: ADME, organism-based; conditions: 1 h; in short: as §1
Rattus norvegicus [37] = assay: Biodistribution of [18F]AFA in rat cerebellum at 90 min postinjection in vivo; assay type: ADME, organism-based; conditions: 1.5 h; in short: as §1
Rattus norvegicus [38] = assay: Biodistribution of [18F]AFA in rat blood at 30 min postinjection in vivo; assay type: ADME, organism-based; conditions: 0.5 h; in short: as §1
Rattus norvegicus [39] = assay: Biodistribution of [18F]AFA in rat cerebellum at 10 min postinjection in vivo; assay type: ADME, organism-based; in short: as §1
Rattus norvegicus [40] = assay: Biodistribution of [18F]AFA in rat hypothalamus at 120 min postinjection in vivo; assay type: ADME, organism-based; conditions: 2 h; in short: as §1

## CN(C)Cc1ccccc1Sc1ccc([18F])cc1N
Rattus norvegicus [1]
  Biodistribution: 0.81 %ID/g
Rattus norvegicus [2]
  Biodistribution: 0.65 %ID/g
Rattus norvegicus [3]
  Biodistribution: 0.28 %ID/g
Rattus norvegicus [4]
  Biodistribution: 0.2 %ID/g
Rattus norvegicus [5]
  Biodistribution: 0.11 %ID/g
Rattus norvegicus [6]
  Biodistribution: 0.07 %ID/g
Rattus norvegicus [7]
  Biodistribution: 0.65 %ID/g
Rattus norvegicus [8]
  Biodistribution: 0.58 %ID/g
Rattus norvegicus [9]
  Biodistribution: 0.19 %ID/g
Rattus norvegicus [10]
  Biodistribution: 0.72 %ID/g
Rattus norvegicus [11]
  Biodistribution: 0.69 %ID/g
Rattus norvegicus [12]
  Biodistribution: 0.34 %ID/g
Rattus norvegicus [13]
  Biodistribution: 0.23 %ID/g
Rattus norvegicus [14]
  Specific binding: 0.37 %ID/g
Rattus norvegicus [15]
  Specific binding: 0.81 %ID/g
Rattus norvegicus [16]
  Specific binding: 0.55 %ID/g
Rattus norvegicus [17]
  Specific binding: 0.62 %ID/g
Rattus norvegicus [18]
  Specific binding: 0.53 %ID/g
Rattus norvegicus [19]
  Biodistribution: 0.27 %ID/g
Rattus norvegicus [20]
  Biodistribution: 0.08 %ID/g
Rattus norvegicus [21]
  Biodistribution: 0.08 %ID/g
Rattus norvegicus [22]
  Biodistribution: 0.26 %ID/g
Rattus norvegicus [23]
  Biodistribution: 0.04 %ID/g
Rattus norvegicus [24]
  Biodistribution: 0.54 %ID/g
Rattus norvegicus [25]
  Biodistribution: 0.48 %ID/g
Rattus norvegicus [26]
  Biodistribution: 0.23 %ID/g
Rattus norvegicus [27]
  Biodistribution: 0.18 %ID/g
Rattus norvegicus [28]
  Biodistribution: 0.1 %ID/g
Rattus norvegicus [29]
  Biodistribution: 0.73 %ID/g
Rattus norvegicus [30]
  Biodistribution: 0.66 %ID/g
Rattus norvegicus [31]
  Biodistribution: 0.38 %ID/g
Rattus norvegicus [32]
  Biodistribution: 0.3 %ID/g
Rattus norvegicus [33]
  Biodistribution: 0.11 %ID/g
Rattus norvegicus [34]
  Biodistribution: 0.16 %ID/g
Rattus norvegicus [35]
  Biodistribution: 0.2 %ID/g
Rattus norvegicus [36]
  Biodistribution: 0.07 %ID/g
Rattus norvegicus [37]
  Biodistribution: 0.04 %ID/g
Rattus norvegicus [38]
  Biodistribution: 0.16 %ID/g
Rattus norvegicus [39]
  Biodistribution: 0.38 %ID/g
Rattus norvegicus [40]
  Biodistribution: 0.17 %ID/g
